The source of these data is paper PMC3428507 (Journal of molecular biology, 2012).

One test relates to Pf1 PHD2. Briefly: NMR titration of Pf1 PHD2 with small molecule mimics of histone modifications. Type of test: binding, human. As to conditions: unpublished data.
Test [1] has as its target T1, Pf1 PHD1 (Homo sapiens, UniProt Q96QT6). It is filed as binding. Particulars: even at molar concentrations; unpublished data.
Test [2] has as its system Pf1 PHD1/MBD (residues 48–241). Put plainly: NMR of 15N-labeled Pf1 PHD1/MBD with MRG15 proteins. It is filed as binding, human. Particulars: equimolar; 20 mM Tris pH 7.5, 50 mM NaCl, 10 μM ZnSO4, 15 mM DTT, 0.2% NaN3, 25 °C.
For the next test, the target named is MRG15 CD (Homo sapiens, UniProt Q9UBU8). Put plainly: NMR titration of 15N-labeled MRG15 CD with methyllysine peptides/ligands. It is filed as binding.
Test [3] addresses T1, Pf1 PHD1. Put plainly: Pulldown of GST-Pf1 PHD1 with biotinylated histone H3 peptides. Particulars: GST-Pf1 PHD1 (residues 53–103); wash 50 mM Tris pH 7.5, 150 mM NaCl, 0.05% NP-40; SDS-PAGE, Coomassie. It is filed as binding. In outline: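 GST-Pf1 PHD1 (53–103) and GST-Pf1 PHD2 (268–319) came from E. coli and were eluted from glutathione resin with glutathione. They were incubated with an array of biotinylated histone H3 peptides on avidin beads. Washes also held 0.3 mg/ml BSA and 1 mM DTT. Bound protein was resolved by SDS-PAGE.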

T1 sequence (Q96QT6 48-116): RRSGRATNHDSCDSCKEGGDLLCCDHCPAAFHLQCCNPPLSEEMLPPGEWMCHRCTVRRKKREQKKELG
Sequence of MRG15 CD (Q9UBU8 1-90 isoform Q9UBU8-2): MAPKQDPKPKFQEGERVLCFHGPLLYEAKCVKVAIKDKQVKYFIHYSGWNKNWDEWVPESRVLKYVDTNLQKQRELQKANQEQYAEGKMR

On to `C[C@@H](OP(=O)(O)O)[C@H](N)C(=O)O` [phosphothreonine], for which, in the test on Pf1 PHD2, the “interaction with Pf1 PHD2 in NMR titrations” value (“interaction with Pf1 PHD2” below) is “lack of any interaction”.

With `CC(=O)NCCCC[C@H](N)C(=O)O` [acetyllysine], the “interaction with Pf1 PHD2” value in the test with Pf1 PHD2 is given as “lack of any interaction”. For the same molecule, the “interaction with Pf1 PHD1 in NMR titrations” value at Pf1 PHD1 [1] is “neither trimethyllysine nor acetyllysine interacted with Pf1 PHD1”.

For the molecule “MRG15 MRG: MRG domain of MRG15 (residues 155–323)”, the “effect on 15N-Pf1 PHD1/MBD spectrum” value in test [2] was “disappearance of resonances corresponding to the PHD1 domain”.

One may read the Kd as the constant that tells how readily two partners part at equilibrium. `C[N+](C)(C)CCCC[C@H](N)C(=O)O` [trimethyllysine] gave a Kd on MRG15 CD of 11 ± 3.3 mM. For the same molecule, at MRG15 CD (pH 7.5, 25 °C), the “perturbations in the MRG15 CD NMR spectrum” value is listed as “induced a similar pattern of perturbations in the NMR spectrum of MRG15 CD as the aforementioned peptides”. Also, the “interaction with Pf1 PHD2” value with Pf1 PHD2 is reported as “lack of any interaction”. In addition, the “interaction with Pf1 PHD1 in NMR titrations” value on Pf1 PHD1 [1] is “neither trimethyllysine nor acetyllysine interacted with Pf1 PHD1”.

On to “18–37: biotinylated H3 peptide spanning residues 18–37”, for which the “binding to Pf1 PHD1 in pulldown” value with Pf1 PHD1 [3] is reported as “failed to do so”.

Take “H3 peptides spanning residues 27–46: biotinylated H3 peptide spanning residues 27–46”: the “binding to Pf1 PHD1 in pulldown” value in the test with Pf1 PHD1 [3] was “failed to do so”.

As for “H3 peptide spanning residues 1–20: unmodified biotinylated histone H3 peptide spanning residues 1–20”, in the test with Pf1 PHD1 [3], the “binding to Pf1 PHD1 in pulldown” value is “bound to Pf1 PHD1”.

Turning to `N[C@@H](COP(=O)(O)O)C(=O)O` [phosphoserine], the “interaction with Pf1 PHD2” value in the test on Pf1 PHD2 was “lack of any interaction”.

As to dimethylarginine, in the test on Pf1 PHD2, the “interaction with Pf1 PHD2” value is listed as “lack of any interaction”.
